Measurements as given in ChEMBL document CHEMBL4118052, “Involvement of the Glucocorticoid Receptor in Pro-inflammatory Transcription Factor Inhibition by Daucane Esters from Laserpitium zernyi” (J Nat Prod, 2017).

Experiments:
[1] = target: T1, Glucocorticoid receptor (Homo sapiens) (UniProt P04150); experiment: Modulation of glucocorticoid receptor in human A549 cells assessed as 0.01 uM dexamethasone-induced GRE-driven promoter activity at 10 uM by luciferase reporter gene assay (reference value: 100%); type: cell-based
T1 sequence (whole entry): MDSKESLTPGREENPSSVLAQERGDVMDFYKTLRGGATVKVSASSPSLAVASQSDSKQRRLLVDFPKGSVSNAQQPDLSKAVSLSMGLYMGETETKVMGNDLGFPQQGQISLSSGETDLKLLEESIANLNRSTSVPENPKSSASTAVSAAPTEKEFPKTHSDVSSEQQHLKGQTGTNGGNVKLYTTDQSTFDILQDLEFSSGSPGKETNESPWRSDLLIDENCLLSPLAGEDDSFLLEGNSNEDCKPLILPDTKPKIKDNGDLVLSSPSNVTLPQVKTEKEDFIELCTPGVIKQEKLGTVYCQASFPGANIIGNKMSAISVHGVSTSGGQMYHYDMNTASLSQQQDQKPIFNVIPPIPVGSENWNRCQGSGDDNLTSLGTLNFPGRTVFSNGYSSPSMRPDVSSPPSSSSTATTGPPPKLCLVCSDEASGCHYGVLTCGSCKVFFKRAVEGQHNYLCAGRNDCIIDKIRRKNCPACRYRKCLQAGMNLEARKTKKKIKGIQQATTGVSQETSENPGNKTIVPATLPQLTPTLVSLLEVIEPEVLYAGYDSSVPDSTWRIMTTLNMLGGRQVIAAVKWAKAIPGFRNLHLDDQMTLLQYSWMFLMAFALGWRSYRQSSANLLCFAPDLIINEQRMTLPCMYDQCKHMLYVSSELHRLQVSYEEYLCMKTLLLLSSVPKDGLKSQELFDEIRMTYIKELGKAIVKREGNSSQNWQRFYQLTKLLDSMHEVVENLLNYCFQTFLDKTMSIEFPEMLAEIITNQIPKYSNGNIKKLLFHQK
How it was run: (§1)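 A549 cells with a stably integrated GRE-dependent promoter-luciferase construct. Compound at 10 or 30 μM given together with dexamethasone at 0.1 or 0.01 μM. Luciferase expressed as % of Dex-induced expression with solvent alone. Mean ± SD of ≥3 independent replicates.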

[2] = target: T1, Glucocorticoid receptor (Homo sapiens); experiment: Modulation of glucocorticoid receptor in human A549 cells assessed as 0.01 uM dexamethasone-induced GRE-driven promoter activity at 30 uM by luciferase reporter gene assay (reference value: 100%); type: cell-based; how it was run: as §1
[3] = target: T1, Glucocorticoid receptor (Homo sapiens); experiment: Modulation of glucocorticoid receptor in human A549 cells harboring AP-1-Luc assessed as reduction in PMA-induced AP-1 activity preincubated for 1 hr followed by PMA stimulation measured after 5 hrs by luciferase reporter gene assay; type: cell-based
How it was run: (§2)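 AP-1-Luc A549 cells (9000/well, 24 h) pretreated 1 h with compound (10–60 μM), dexamethasone 1 μM or solvent, then PMA-induced for 5 h. Luciferase activity as % of PMA-induced solvent group. One-way ANOVA with Tukey test.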

[4] = system: A549; experiment: Cytotoxicity against TNFalpha stimulated human A549 cells harboring NFkB-Luc assessed as reduction in cell viability preincubated for 1 hr followed by TNFalpha stimulation measured after 5 hrs by Cell-Titer Glo assay; type: cell-based; details: a549, 5 h
How it was run: (§3)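 A549 cells with stably integrated NF-κB-Luc seeded at 9000/well for 24 h, then exposed to compound (10, 30, 60 μM) or solvent. TNF given 1 h later, 5 h incubation. Cell Titer Glo ATP readout, with TNF-treated solvent group as 100%.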

[5] = target: T1, Glucocorticoid receptor (Homo sapiens); experiment: Modulation of glucocorticoid receptor in human A549 cells assessed as 0.1 uM dexamethasone-induced GRE-driven promoter activity at 30 uM by luciferase reporter gene assay (reference value: 100%); type: cell-based; how it was run: as §1
[6] = system: A549; experiment: Cytotoxicity against PMA stimulated human A549 cells harboring AP-1-Luc assessed as reduction in cell viability preincubated for 1 hr followed by PMA stimulation measured after 5 hrs by Cell-Titer Glo assay; type: cell-based; details: a549, 5 h
How it was run: (§4)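 AP-1-Luc A549 cells (9000/well) incubated 24 h, then compound (10, 30, 60 μM) or solvent added. PMA induction 1 h later, 5 h further incubation. Viability by Cell Titer Glo ATP luminescence. Solvent group treated with PMA set as 100%.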

[7] = target: T1, Glucocorticoid receptor (Homo sapiens); experiment: Modulation of glucocorticoid receptor in human A549 cells harboring NFkB-Luc assessed as reduction in TNFalpha-induced NFkB activity preincubated for 1 hr followed by TNFalpha stimulation measured after 5 hrs by luciferase reporter gene assay; type: cell-based
How it was run: (§5)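 A549 cells with stably integrated NF-κB-Luc (9000/well, 24 h) given compound at 10, 30 or 60 μM, dexamethasone 1 μM or solvent for 1 h. TNF (200 IU/mL) induction for 5 h, then luciferase read. Values as % of TNF-induced solvent control; four independent replicates; one-way ANOVA.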

[8] = target: T1, Glucocorticoid receptor (Homo sapiens); experiment: Modulation of glucocorticoid receptor in human A549 cells assessed as 0.1 uM dexamethasone-induced GRE-driven promoter activity at 10 uM by luciferase reporter gene assay (reference value: 100%); type: cell-based; how it was run: as §1
[9] = system: A549; experiment: Inhibition of TNFalpha-induced NFkB activity in GR knockout human A549 cells harboring NFkB-Luc assessed as NFkB activity at 1 uM preincubated for 1 hr followed by TNFalpha stimulation measured after 5 hrs by luciferase reporter gene assay (reference value: 100%); type: functional; design: scale not given: the % may be the effect or the level left
How it was run: (§6)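 GR-knockout A549 cells carrying stably integrated NF-κB-Luc. Pretreatment 1 h with compound (30 μM) or dexamethasone (1 μM), then TNF (200 IU/mL) for 5 h. Luciferase luminescence as % of TNF-induced solvent control.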

[10] = system: A549; experiment: Cytotoxicity against PMA stimulated human A549 cells harboring AP-1-Luc assessed as reduction in cell viability at 60 uM preincubated for 1 hr followed by PMA stimulation measured after 5 hrs by Cell-Titer Glo assay relative to control; type: cell-based; details: a549, 5 h; how it was run: as §4
[11] = Cytotoxicity against PMA stimulated human A549 cells harboring AP-1-Luc assessed as cell viability at 30 uM preincubated for 1 hr followed by PMA stimulation measured after 5 hrs by Cell-Titer Glo assay (reference value: 100%); type: cell-based; details: read-out: Activity; how it was run: as §4
[12] = Cytotoxicity against TNFalpha stimulated human A549 cells harboring NFkB-Luc assessed as cell viability at 30 uM preincubated for 1 hr followed by TNFalpha stimulation measured after 5 hrs by Cell-Titer Glo assay (reference value: 100%); type: cell-based; details: read-out: Activity; how it was run: as §3
[13] = system: A549; experiment: Inhibition of TNFalpha-induced NFkB activity in GR knockout human A549 cells harboring NFkB-Luc assessed as NFkB activity at 30 uM preincubated for 1 hr followed by TNFalpha stimulation measured after 5 hrs by luciferase reporter gene assay (reference value: 100%); type: functional; design: scale not given: the % may be the effect or the level left; how it was run: as §6
[14] = Cytotoxicity against GR knockout human A549 cells harboring Neo-Luc assessed as cell viability at 30 uM by Cell-Titer Glo assay (reference value: 100%); type: cell-based; details: read-out: Activity
How it was run: (§7)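 NeoLuc A549 cells (9000/well) incubated 24 h, then test compound or solvent added; viability by Cell Titer Glo ATP luminescence, run by the same protocol as the reporter assays. Solvent-treated control taken as 100%.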

[15] = system: A549; experiment: Cytotoxicity against TNFalpha stimulated human A549 cells harboring NFkB-Luc assessed as reduction in cell viability at 60 uM preincubated for 1 hr followed by TNFalpha stimulation measured after 5 hrs by Cell-Titer Glo assay relative to control; type: cell-based; details: a549, 5 h; how it was run: as §3
[16] = system: A549; experiment: Cytotoxicity against GR knockout human A549 cells harboring Neo-Luc assessed as reduction in cell viability at 60 uM by Cell-Titer Glo assay relative to control; type: cell-based; details: a549, 60 µM; how it was run: as §7
[17] = target: T1, Glucocorticoid receptor (Homo sapiens); experiment: Modulation of glucocorticoid receptor in human A549 cells assessed as TNFalpha-induced CCL2 production at 30 uM preincubated for 1 hr followed by TNFalpha stimulation measured after 5 hrs by ELISA (reference value: 100%); type: cell-based
How it was run: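 Basal (non-reporter) A549 cells treated with compound at 30 μM, then TNF (200 IU/mL). CCL2 protein in medium measured by ELISA, as % of TNF-treated solvent control. Mean ± SD of three independent replicates; Student's t test.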

[18] = target: T1, Glucocorticoid receptor (Homo sapiens); experiment: Modulation of glucocorticoid receptor in human A549 cells harboring AP-1-Luc assessed as reduction in PMA-induced AP-1 activity by measuring AP-1 activity at 60 uM preincubated for 1 hr followed by PMA stimulation measured after 5 hrs by luciferase reporter gene assay (reference value: 100%); type: cell-based; design: scale not given: the % may be the effect or the level left; how it was run: as §2
[19] = Cytotoxicity against GR knockout human A549 cells harboring Neo-Luc assessed as cell viability at 60 uM by Cell-Titer Glo assay (reference value: 100%); type: cell-based; details: read-out: Activity; how it was run: as §7
[20] = Cytotoxicity against PMA stimulated human A549 cells harboring AP-1-Luc assessed as cell viability at 60 uM preincubated for 1 hr followed by PMA stimulation measured after 5 hrs by Cell-Titer Glo assay (reference value: 100%); type: cell-based; details: read-out: Activity; how it was run: as §4
[21] = target: T1, Glucocorticoid receptor (Homo sapiens); experiment: Modulation of glucocorticoid receptor in human A549 cells harboring NFkB-Luc assessed as reduction in TNFalpha-induced NFkB activity by measuring NFkB activity at 60 uM preincubated for 1 hr followed by TNFalpha stimulation measured after 5 hrs by luciferase reporter gene assay (reference value: 100%); type: cell-based; design: scale not given: the % may be the effect or the level left; how it was run: as §5
[22] = Cytotoxicity against TNFalpha stimulated human A549 cells harboring NFkB-Luc assessed as cell viability at 60 uM preincubated for 1 hr followed by TNFalpha stimulation measured after 5 hrs by Cell-Titer Glo assay (reference value: 100%); type: cell-based; details: read-out: Activity; how it was run: as §3

Compound | Activity [1] [%] | Activity [2] [%] | Activity [3] | Activity [4] | Activity [5] [%] | Activity [6] | Activity [7] | Activity [8] [%] | Activity [10] | viability at 5 h, 30 µM [11] [%] | viability at 5 h, 30 µM [12] [%] | Activity [13] [%] | viability at 30 µM [14] [%] | Activity [15] | Activity [16] | Activity [17] [%] | Activity [18] [%] | further results
C/C=C(/C)C(=O)O[C@@H]1C[C@@](O)(C(C)C)[C@@H]2CC=C(C)C(=O)[C@@H](O)[C@]21C | > 90 | 52.8 | Dose-dependent effect | Dose-dependent effect | 71.6 | Dose-dependent effect | Dose-dependent effect | > 90 | – | – | – | – | – | – | – | – | – | –
C[C@@H]1C[C@H]2[C@@H]3CCC4=CC(=O)C=C[C@]4(C)[C@@]3(F)[C@@H](O)C[C@]2(C)[C@@]1(O)C(=O)CO [DEXAMETHASONE] | – | – | – | – | – | – | – | – | – | – | – | – | – | – | – | – | – | Activity [9]: 97.2%
C/C=C(/C)C(=O)O[C@@H]1C[C@@](O)(C(C)C)[C@@H]2CCC(C)=C[C@@H](O)[C@]21C | > 90 | 77 | Dose-dependent effect | Dose-dependent effect | 80.9 | Dose-dependent effect | Dose-dependent effect | > 90 | <= 10% | > 97 | > 97 | 91.8 | > 97 | <= 10% | <= 10% | – | – | –
C/C=C(/C)C(=O)O[C@H]1C[C@@](C)(O)C(=O)[C@@H](OC(=O)/C(C)=C\C)[C@@]2(C)CC[C@@](O)(C(C)C)[C@H]12 | > 90 | 83.5 | Dose-dependent effect | Dose-dependent effect | > 90 | Dose-dependent effect | Dose-dependent effect | > 90 | – | – | – | – | – | – | – | – | – | –
C/C=C(/C)C(=O)O[C@@H]1C=C(C)CC[C@]2(O)[C@@H](C(C)C)CC(=O)[C@]12C | > 90 | 80.4 | Dose-dependent effect | Dose-dependent effect | 74.5 | Dose-dependent effect | Dose-dependent effect | > 90 | <= 10% | > 97 | > 97 | – | > 97 | <= 10% | <= 10% | 70.1 | 41.4 | –
C/C=C(/C)C(=O)O[C@@H]1C[C@@](O)(C(C)C)[C@@H]2CCC(C)=C[C@@H](OC(C)=O)[C@]21C | 70.1 | 48.9 | Dose-dependent effect | Dose-dependent effect | 67.1 | Dose-dependent effect | Dose-dependent effect | 78 | – | > 95 | > 95 | 83.6 | > 95 | – | – | 72.1 | 41 | viability at 60 µM [19]: 90%; viability at 5 h, 60 µM [20]: 93.4%; Activity [21]: 52%; viability at 5 h, 60 µM [22]: 97.3%
